Data published in ChEMBL document CHEMBL4406867, “Synthesis and antidepressant effect of novel aralkyl piperazine and piperidine derivatives targeting SSRI/5-HT1A/5-HT7” (Bioorg Med Chem Lett, 2019).

Assays:
[1] = Clearance in rat liver microsomes at 1 uM in presence of NADPH generating system measured for 10 to 90 mins by LC-MS/MS analysis; format: ADME, Microsome
Summary of the method: (§1)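 Rat liver microsomes; stability expressed as t1/2 (min) and intrinsic clearance (μL/min/mg).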

[2] = target: Sodium-dependent serotonin transporter (Rattus norvegicus, UniProt P31652); test: Inhibition of rat synaptosomes 5HT transporter assessed as reduction in [3H]serotonin reuptake incubated for 15 mins by scintillation counting method; format: subcellular
[3] = Half life in rat liver microsomes at 1 uM in presence of NADPH generating system measured for 10 to 90 mins by LC-MS/MS analysis; format: ADME, Microsome; summary of the method: as §1
[4] = target: T1, 5-hydroxytryptamine receptor 7 (Homo sapiens, UniProt P34969); test: Displacement of [3H]-LSD from 5HT7 receptor (unknown origin) expressed in CHO cell membranes incubated for 120 mins by scintillation counting method
[5] = target: T2, 5-hydroxytryptamine receptor 1A (Homo sapiens, UniProt P08908); test: Displacement of [3H]-8-OH-DPAT from 5HT1A receptor (unknown origin) expressed in HEK293 cells membranes incubated for 60 mins by scintillation counting method; format: cell membranes
T2 sequence (P08908 whole entry): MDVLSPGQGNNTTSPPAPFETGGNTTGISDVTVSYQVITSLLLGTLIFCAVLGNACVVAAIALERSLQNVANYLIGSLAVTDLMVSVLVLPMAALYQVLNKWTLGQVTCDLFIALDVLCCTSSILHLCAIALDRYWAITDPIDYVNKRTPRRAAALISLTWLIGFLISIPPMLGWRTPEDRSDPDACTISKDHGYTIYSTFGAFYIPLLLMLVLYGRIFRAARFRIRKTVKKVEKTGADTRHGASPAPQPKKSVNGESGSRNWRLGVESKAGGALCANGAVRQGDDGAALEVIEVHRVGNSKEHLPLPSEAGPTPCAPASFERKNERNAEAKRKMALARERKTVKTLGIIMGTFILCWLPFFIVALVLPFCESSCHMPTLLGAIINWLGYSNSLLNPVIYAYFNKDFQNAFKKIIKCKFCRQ

[6] = target: T3, 5-hydroxytryptamine receptor 1A (Homo sapiens) (UniProt P08908); test: Displacement of [3H]-8-OH-DPAT from 5HT1A receptor (unknown origin) expressed in HEK293 cells membranes at 10 uM incubated for 60 mins by scintillation counting method relative to control; format: cell membranes
T3 sequence (whole entry): T2 sequence (P08908 whole entry)
Summary of the method: (§2)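 Single-concentration screen at 10 μM, reported as percent inhibition; 5-HT1A by [3H]-8-OH-DPAT displacement from HEK-293 membrane homogenates, 5-HT7 by [3H]-LSD displacement from CHO membrane homogenates, SERT by [3H]-5-HT uptake into rat brain synaptosomes.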

[7] = target: T1, 5-hydroxytryptamine receptor 7; test: Displacement of [3H]-LSD from 5HT7 receptor (unknown origin) expressed in CHO cell membranes at 10 uM incubated for 120 mins by scintillation counting method relative to control; summary of the method: as §2
[8] = target: Sodium-dependent serotonin transporter (Rattus norvegicus) (UniProt P31652); test: Inhibition of rat synaptosomes 5HT transporter assessed as reduction in [3H]serotonin reuptake at 10 uM incubated for 15 mins by scintillation counting method relative to control; format: subcellular; summary of the method: as §2
[9] = Half life in human liver microsomes at 1 uM in presence of NADPH generating system measured for 10 to 90 mins by LC-MS/MS analysis; format: ADME, Microsome
Summary of the method: (§3)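 Human liver microsomes; metabolic stability as half-life (min) and clearance (μL/min/mg).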

[10] = Clearance in human liver microsomes at 1 uM in presence of NADPH generating system measured for 10 to 90 mins by LC-MS/MS analysis; format: ADME, Microsome; summary of the method: as §3
Mus musculus [11] = test: Antidepressant activity in ICR mouse assessed as decrease in immobility time at 40 mg/kg, po administrated for daily for 7 days measured 1 hr post last dose by forced swim test relative to control; format: functional; parameters: scale not given: the % may be the effect or the level left
Summary of the method: (§4)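 Male ICR mice dosed orally once daily for 7 days at 10, 20 or 40 mg/kg/day; immobility time scored in forced swim test against vehicle group; n = 10 per group, mean ± SEM.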

Mus musculus [12] = test: Antidepressant activity in orally dosed ICR mouse assessed as decrease in immobility time measured 1 hr post last dose by tail suspension test; format: functional, organism-based
Summary of the method: (§5)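 Male ICR mice given oral doses once daily for 7 days (10, 20, 40 mg/kg/day); immobility time recorded in tail suspension test versus control group.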

[13] = target: T1, 5-hydroxytryptamine receptor 7; format: functional
Mus musculus [14] = test: Antidepressant activity in ICR mouse assessed as decrease in immobility time at 10 mg/kg, po administrated for daily for 7 days measured 1 hr post last dose by tail suspension test relative to control; format: functional; parameters: scale not given: the % may be the effect or the level left; summary of the method: as §5
Mus musculus [15] = test: Antidepressant activity in ICR mouse assessed as decrease in immobility time at 20 mg/kg, po administrated for daily for 7 days measured 1 hr post last dose by forced swim test relative to control; format: functional; parameters: scale not given: the % may be the effect or the level left; summary of the method: as §4
Mus musculus [16] = test: Antidepressant activity in ICR mouse assessed as decrease in immobility time at 40 mg/kg, po administrated for daily for 7 days measured 1 hr post last dose by tail suspension test relative to control; format: functional; parameters: scale not given: the % may be the effect or the level left; summary of the method: as §5
Mus musculus [17] = test: Antidepressant activity in ICR mouse assessed as decrease in immobility time at 20 mg/kg, po administrated for daily for 7 days measured 1 hr post last dose by tail suspension test relative to control; format: functional; parameters: scale not given: the % may be the effect or the level left; summary of the method: as §5
[18] = target: T2, 5-hydroxytryptamine receptor 1A; test: Agonist activity at human recombinant 5HT1A receptor (unknown origin) stably expressed in CHO-K1 incubated for 30 mins by [35S]GTPgammaS binding assay; format: functional
Mus musculus [19] = test: Antidepressant activity in orally dosed ICR mouse assessed as decrease in immobility time measured 1 hr post last dose by forced swim test; format: functional, organism-based; summary of the method: as §4
Mus musculus [20] = test: Antidepressant activity in ICR mouse assessed as decrease in immobility time at 10 mg/kg, po administrated for daily for 7 days measured 1 hr post last dose by forced swim test relative to control; format: functional; parameters: scale not given: the % may be the effect or the level left; summary of the method: as §4

T1 sequence (P34969 whole entry): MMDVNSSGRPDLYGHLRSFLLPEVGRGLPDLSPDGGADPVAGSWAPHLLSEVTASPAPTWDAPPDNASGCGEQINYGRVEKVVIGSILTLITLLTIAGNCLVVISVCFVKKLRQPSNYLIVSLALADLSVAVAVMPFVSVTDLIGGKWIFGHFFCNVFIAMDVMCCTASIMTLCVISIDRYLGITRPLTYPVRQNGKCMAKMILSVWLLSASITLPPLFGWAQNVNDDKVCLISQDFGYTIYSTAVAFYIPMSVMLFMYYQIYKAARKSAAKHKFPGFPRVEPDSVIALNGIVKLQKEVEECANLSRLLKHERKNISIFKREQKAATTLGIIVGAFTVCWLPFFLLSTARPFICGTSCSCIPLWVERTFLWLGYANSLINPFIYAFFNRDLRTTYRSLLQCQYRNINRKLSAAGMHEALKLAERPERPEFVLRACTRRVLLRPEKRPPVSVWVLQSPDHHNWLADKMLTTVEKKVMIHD
Chain of Sodium-dependent serotonin transporter (Rattus norvegicus) (P31652 whole entry): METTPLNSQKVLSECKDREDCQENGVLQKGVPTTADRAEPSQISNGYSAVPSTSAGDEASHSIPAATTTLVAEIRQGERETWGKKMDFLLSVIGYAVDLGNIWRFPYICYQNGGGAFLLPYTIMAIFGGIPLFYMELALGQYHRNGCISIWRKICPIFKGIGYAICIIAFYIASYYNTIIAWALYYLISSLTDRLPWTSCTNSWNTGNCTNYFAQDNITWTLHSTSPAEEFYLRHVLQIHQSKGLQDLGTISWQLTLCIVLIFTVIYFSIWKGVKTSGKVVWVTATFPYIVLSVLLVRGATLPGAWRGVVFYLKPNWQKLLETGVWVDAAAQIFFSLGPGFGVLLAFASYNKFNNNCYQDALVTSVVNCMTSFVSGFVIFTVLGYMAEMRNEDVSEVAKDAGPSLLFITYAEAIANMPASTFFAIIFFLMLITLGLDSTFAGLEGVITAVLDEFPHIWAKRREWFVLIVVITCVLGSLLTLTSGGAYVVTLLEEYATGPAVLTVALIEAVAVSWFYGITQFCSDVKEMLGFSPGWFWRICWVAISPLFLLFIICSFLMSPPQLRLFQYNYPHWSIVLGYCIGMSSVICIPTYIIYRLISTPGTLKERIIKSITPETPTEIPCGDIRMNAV
Chain of Sodium-dependent serotonin transporter (P31652 whole entry): as above

Compound	CLH [1] [µL/min/mg]	IC50 [2] [nM]	half-life at 1 µM [3] [min]	Ki [4] [nM]	Ki [5] [nM]	also measured
COc1ccc2[nH]c([S+]([O-])Cc3ncc(C)c(OC)c3C)nc2c1 (stereo not given) [OMEPRAZOLE]	163	–	–	–	–	–
Fc1ccc2[nH]cc(CCN3CCN(c4nsc5ccccc45)CC3)c2c1	452	23	3.1	0.99	1.6	–
Fc1ccc(N2CCN(CCCc3c[nH]c4ccc(F)cc34)CC2)c(-c2cc[nH]c2)c1	–	–	–	–	–	inhibition [6]: 97.4%; inhibition [7]: 99.1%; inhibition [8]: 78.9%
Fc1ccc2[nH]cc(CCCN3CCN(c4nsc5ccccc45)CC3)c2c1	397	1.1	3.5	2.2	1.6	–
Fc1ccc(N2CCN(CCCc3c[nH]c4ccc(F)cc34)CC2)c(-c2ccsc2)c1	56.5	4	24.5	2	8.4	–
Fc1ccc(N2CCN(CCCc3c[nH]c4ccc(F)cc34)CC2)c(-c2cccnc2)c1	240	–	5.8	–	–	inhibition [6]: 99.1%; inhibition [7]: 100%; inhibition [8]: 104%
Fc1ccc(C2CCN(CCCc3c[nH]c4ccc(F)cc34)CC2)c(-c2ccsc2)c1	75.6	14	18.3	–	–	–
Fc1ccc2c(C3CCN(CCCc4c[nH]c5ccc(F)cc45)CC3)noc2c1	301	0.92	4.6	–	–	inhibition [6]: 101%; inhibition [7]: 99.8%
Fc1ccc(N2CCN(CCCc3c[nH]c4ccc(F)cc34)CC2)c(-c2cccs2)c1	–	21	–	11	38	–
Cc1ccc(Sc2ccccc2N2CCNCC2)c(C)c1 [VORTIOXETINE]	153	–	–	–	–	half-life at 1 µM [9]: 214 min; CLH [10]: 6.47 µL/min/mg; Activity (Mus musculus [11]): 35%
Fc1ccc(N2CCN(CCCc3c[nH]c4ccc(F)cc34)CC2)c(-c2cn[nH]c2)c1	192	1.3	7.2	0.9	6.3	–
Fc1ccc(N2CCN(CCCc3c[nH]c4ccc(F)cc34)CC2)c(-c2ccoc2)c1	134	3	10.3	11	15	–
Fc1ccc(N2CCN(CCCc3c[nH]c4ccc(F)cc34)CC2)c(-c2cncnc2)c1	209	–	6.6	–	–	inhibition [6]: 98.8%; inhibition [7]: 90.9%; inhibition [8]: 102%
Fc1ccc(C2CCN(CCCc3c[nH]c4ccc(F)cc34)CC2)c(-c2ccccc2)c1	28.5	14	48.6	–	–	Activity (Mus musculus [12]): Dose-dependent effect; IC50 [13]: 650 nM; Activity (Mus musculus [14]): 28%; Activity (Mus musculus [15]): 47%; half-life at 1 µM [9]: 49.9 min; Activity (Mus musculus [16]): 43%; CLH [10]: 27.8 µL/min/mg; Activity (Mus musculus [11]): 43%; Activity (Mus musculus [17]): 35%; EC50 [18]: 1180 nM; Activity (Mus musculus [19]): Dose-dependent effect; Activity (Mus musculus [20]): 29%
N#Cc1ccc2[nH]cc(CCCCN3CCN(c4ccc5oc(C(N)=O)cc5c4)CC3)c2c1 [VILAZODONE]	48.6	–	28.5	3900	–	half-life at 1 µM [9]: 53.3 min; Activity (Mus musculus [16]): 60%; CLH [10]: 26 µL/min/mg
Fc1ccc2[nH]cc(CCCCN3CCN(c4nsc5ccccc45)CC3)c2c1	403	7.08	3.4	–	–	inhibition [6]: 101%; inhibition [7]: 98.5%
Cn1cc(-c2cc(F)ccc2N2CCN(CCCc3c[nH]c4ccc(F)cc34)CC2)cn1	146	2.7	9.5	–	–	–
COc1ccc2c(c1)[C@]13CCCC[C@@H]1[C@H](C2)N(C)CC3 [DEXTROMETHORPHAN]	–	–	–	–	–	half-life at 1 µM [9]: 44.7 min; CLH [10]: 31 µL/min/mg
